Measured values published in article PMC13170702 (Nuclear medicine and biology, 2025).

Test: organ radiation dose estimates, OLINDA 1.1, ICRP-60
Type: in vivo, human
Procedure, shortened: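 Whole-body PET-MR ran as nine scans to 214 min. Organ VOIs were drawn in AMIDE, giving decay-corrected %IA per VOI; remainder = whole body minus measured organs. TIACs came from the exponential model (EXM) in OLINDA 1.1. Per-participant organ doses used 70 kg adult male or 55 kg female models in OLINDA 1.1. Effective dose (mSv) = organ absorbed doses × ICRP-60 tissue weighting factors.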

COC(=O)[C@@H](N)CC(=O)Nc1ccc2c(c1)Cc1cc([18F])ccc1-2 [[^18F]RP-115, methyl N^4-(7-[^18F]fluoro-9H-fluoren-2-yl)asparaginate]
Estimated dose, Upper, lower intestine wall (Female n=4, mean±SD): 0.0160±0.0012 mGy/MBq
Estimated dose, Urinary bladder wall (Female n=4, mean±SD): 0.0588±0.0438 mGy/MBq
Estimated dose, Uterus (Female n=4, mean±SD): 0.0569±0.0512 mGy/MBq
Effective dose (whole body) (M1 (326 MBq)): 6.74 mSv
Estimated absorbed dose, Adrenals (M1 (326 MBq)): 6.51 mGy
Estimated absorbed dose, Brain (M1 (326 MBq)): 5.63 mGy
Estimated absorbed dose, Breasts (M1 (326 MBq)): 2.73 mGy
Estimated absorbed dose, Gallbladder wall (M1 (326 MBq)): 9.08 mGy
Estimated absorbed dose, Heart wall (M1 (326 MBq)): 8.79 mGy
Estimated absorbed dose, Kidneys (M1 (326 MBq)): 72.0 mGy
Estimated absorbed dose, Liver (M1 (326 MBq)): 16.0 mGy
Estimated absorbed dose, Lower large intestine wall (M1 (326 MBq)): 3.45 mGy
Estimated absorbed dose, Lungs (M1 (326 MBq)): 19.7 mGy
Estimated absorbed dose, Muscle (M1 (326 MBq)): 3.00 mGy
Estimated absorbed dose, Osteogenic cells (M1 (326 MBq)): 4.07 mGy
Estimated absorbed dose, Pancreas (M1 (326 MBq)): 6.41 mGy
Estimated absorbed dose, Red marrow (M1 (326 MBq)): 3.42 mGy
Estimated absorbed dose, Remainder (M1 (326 MBq)): 4.10 mGy
Estimated absorbed dose, Skin (M1 (326 MBq)): 2.10 mGy
Estimated absorbed dose, Small intestine (M1 (326 MBq)): 13.8 mGy
Estimated absorbed dose, Spleen (M1 (326 MBq)): 21.3 mGy
Estimated absorbed dose, Stomach wall (M1 (326 MBq)): 4.33 mGy
Estimated absorbed dose, Testes (M1 (326 MBq)): 2.12 mGy
Estimated absorbed dose, Thymus (M1 (326 MBq)): 16.7 mGy
Estimated absorbed dose, Thyroid (M1 (326 MBq)): 3.39 mGy
Estimated absorbed dose, Upper, lower intestine wall (M1 (326 MBq)): 5.37 mGy
Estimated absorbed dose, Urinary bladder wall (M1 (326 MBq)): 3.65 mGy
Effective dose (whole body) (M2 (289 MBq)): 5.48 mSv
Estimated absorbed dose, Adrenals (M2 (289 MBq)): 4.94 mGy
Estimated absorbed dose, Brain (M2 (289 MBq)): 3.03 mGy
Estimated absorbed dose, Breasts (M2 (289 MBq)): 2.26 mGy
Estimated absorbed dose, Gallbladder wall (M2 (289 MBq)): 6.41 mGy
Estimated absorbed dose, Heart wall (M2 (289 MBq)): 6.46 mGy
Estimated absorbed dose, Kidneys (M2 (289 MBq)): 37.8 mGy
Estimated absorbed dose, Liver (M2 (289 MBq)): 16.6 mGy
Estimated absorbed dose, Lower large intestine wall (M2 (289 MBq)): 2.97 mGy
Estimated absorbed dose, Lungs (M2 (289 MBq)): 11.0 mGy
Estimated absorbed dose, Muscle (M2 (289 MBq)): 2.55 mGy
Estimated absorbed dose, Osteogenic cells (M2 (289 MBq)): 3.58 mGy
Estimated absorbed dose, Pancreas (M2 (289 MBq)): 4.30 mGy
Estimated absorbed dose, Red marrow (M2 (289 MBq)): 2.76 mGy
Estimated absorbed dose, Remainder (M2 (289 MBq)): 3.32 mGy
Estimated absorbed dose, Skin (M2 (289 MBq)): 1.85 mGy
Estimated absorbed dose, Small intestine (M2 (289 MBq)): 9.32 mGy
Estimated absorbed dose, Spleen (M2 (289 MBq)): 7.24 mGy
Estimated absorbed dose, Stomach wall (M2 (289 MBq)): 3.41 mGy
Estimated absorbed dose, Testes (M2 (289 MBq)): 2.02 mGy
Estimated absorbed dose, Thymus (M2 (289 MBq)): 4.68 mGy
Estimated absorbed dose, Thyroid (M2 (289 MBq)): 2.23 mGy
Estimated absorbed dose, Upper, lower intestine wall (M2 (289 MBq)): 4.24 mGy
Estimated absorbed dose, Urinary bladder wall (M2 (289 MBq)): 4.70 mGy
Effective dose (whole body) (M3 (70.3 MBq)): 1.52 mSv
Estimated absorbed dose, Adrenals (M3 (70.3 MBq)): 1.21 mGy
Estimated absorbed dose, Brain (M3 (70.3 MBq)): 0.820 mGy
Estimated absorbed dose, Breasts (M3 (70.3 MBq)): 0.560 mGy
Estimated absorbed dose, Gallbladder wall (M3 (70.3 MBq)): 1.35 mGy
Estimated absorbed dose, Heart wall (M3 (70.3 MBq)): 1.79 mGy
Estimated absorbed dose, Kidneys (M3 (70.3 MBq)): 12.7 mGy
Estimated absorbed dose, Liver (M3 (70.3 MBq)): 2.61 mGy
Estimated absorbed dose, Lower large intestine wall (M3 (70.3 MBq)): 0.670 mGy
Estimated absorbed dose, Lungs (M3 (70.3 MBq)): 3.91 mGy
Estimated absorbed dose, Muscle (M3 (70.3 MBq)): 0.605 mGy
Estimated absorbed dose, Osteogenic cells (M3 (70.3 MBq)): 0.837 mGy
Estimated absorbed dose, Pancreas (M3 (70.3 MBq)): 1.33 mGy
Estimated absorbed dose, Red marrow (M3 (70.3 MBq)): 0.662 mGy
Estimated absorbed dose, Remainder (M3 (70.3 MBq)): 0.780 mGy
Estimated absorbed dose, Skin (M3 (70.3 MBq)): 0.434 mGy
Estimated absorbed dose, Small intestine (M3 (70.3 MBq)): 1.61 mGy
Estimated absorbed dose, Spleen (M3 (70.3 MBq)): 2.28 mGy
Estimated absorbed dose, Stomach wall (M3 (70.3 MBq)): 0.815 mGy
Estimated absorbed dose, Testes (M3 (70.3 MBq)): 0.479 mGy
Estimated absorbed dose, Thymus (M3 (70.3 MBq)): 1.64 mGy
Estimated absorbed dose, Thyroid (M3 (70.3 MBq)): 0.643 mGy
Estimated absorbed dose, Upper, lower intestine wall (M3 (70.3 MBq)): 0.879 mGy
Estimated absorbed dose, Urinary bladder wall (M3 (70.3 MBq)): 1.96 mGy
Effective dose (whole body) (M4 (153 MBq)): 2.89 mSv
Estimated absorbed dose, Adrenals (M4 (153 MBq)): 3.04 mGy
Estimated absorbed dose, Brain (M4 (153 MBq)): 2.44 mGy
Estimated absorbed dose, Breasts (M4 (153 MBq)): 1.31 mGy
Estimated absorbed dose, Gallbladder wall (M4 (153 MBq)): 3.80 mGy
Estimated absorbed dose, Heart wall (M4 (153 MBq)): 1.79 mGy
Estimated absorbed dose, Liver (M4 (153 MBq)): 2.12 mGy
Estimated absorbed dose, Lower large intestine wall (M4 (153 MBq)): 2.51 mGy
Estimated absorbed dose, Lungs (M4 (153 MBq)): 4.01 mGy
Estimated absorbed dose, Muscle (M4 (153 MBq)): 35.0 mGy
Estimated absorbed dose, Osteogenic cells (M4 (153 MBq)): 5.85 mGy
Estimated absorbed dose, Pancreas (M4 (153 MBq)): 1.52 mGy
Estimated absorbed dose, Red marrow (M4 (153 MBq)): 2.02 mGy
Estimated absorbed dose, Remainder (M4 (153 MBq)): 1.96 mGy
Estimated absorbed dose, Skin (M4 (153 MBq)): 4.45 mGy
Estimated absorbed dose, Small intestine (M4 (153 MBq)): 1.69 mGy
Estimated absorbed dose, Spleen (M4 (153 MBq)): 2.12 mGy
Estimated absorbed dose, Stomach wall (M4 (153 MBq)): 1.10 mGy
Estimated absorbed dose, Testes (M4 (153 MBq)): 7.89 mGy
Estimated absorbed dose, Thymus (M4 (153 MBq)): 1.19 mGy
Estimated absorbed dose, Thyroid (M4 (153 MBq)): 7.36 mGy
Estimated absorbed dose, Upper, lower intestine wall (M4 (153 MBq)): 2.17 mGy
Estimated absorbed dose, Urinary bladder wall (M4 (153 MBq)): 2.81 mGy
Effective dose (whole body) (Male n=4, mean±SD): 0.0196±0.0019 mSv/MBq
Estimated dose, Adrenals (Male n=4, mean±SD): 0.0181±0.00135 mGy/MBq
Estimated dose, Brain (Male n=4, mean±SD): 0.0135±0.00305 mGy/MBq
Estimated dose, Breasts (Male n=4, mean±SD): 0.00801±0.000253 mGy/MBq
Estimated dose, Gallbladder wall (Male n=4, mean±SD): 0.0230±0.00361 mGy/MBq
Estimated dose, Heart wall (Male n=4, mean±SD): 0.0214±0.00739 mGy/MBq
Estimated dose, Kidneys (Male n=4, mean±SD): 0.142±0.0804 mGy/MBq
Estimated dose, Liver (Male n=4, mean±SD): 0.0392±0.0195 mGy/MBq
Estimated dose, Lower, large intestine wall (Male n=4, mean±SD): 0.0114±0.00246 mGy/MBq
Estimated dose, Lungs (Male n=4, mean±SD): 0.0446±0.0167 mGy/MBq
Estimated dose, Muscle (Male n=4, mean±SD): 0.0589±0.100 mGy/MBq
Estimated dose, Osteogenic cells (Male n=4, mean±SD): 0.0180±0.0114 mGy/MBq
Estimated dose, Pancreas (Male n=4, mean±SD): 0.0156±0.00485 mGy/MBq
Estimated dose, Red marrow (Male n=4, mean±SD): 0.0104±0.00124 mGy/MBq
Estimated dose, Remainder (Male n=4, mean±SD): 0.0117±0.000634 mGy/MBq
Estimated dose, Skin (Male n=4, mean±SD): 0.0114±0.0101 mGy/MBq
Estimated dose, Small intestine (Male n=4, mean±SD): 0.0269±0.0137 mGy/MBq
Estimated dose, Spleen (Male n=4, mean±SD): 0.0340±0.0226 mGy/MBq
Estimated dose, Stomach wall (Male n=4, mean±SD): 0.0108±0.00294 mGy/MBq
Estimated dose, Testes (Male n=4, mean±SD): 0.0169±0.0202 mGy/MBq
Estimated dose, Thymus (Male n=4, mean±SD): 0.0245±0.0190 mGy/MBq
Estimated dose, Thyroid (Male n=4, mean±SD): 0.0178±0.0175 mGy/MBq
Estimated dose, Upper, lower intestine wall (Male n=4, mean±SD): 0.0142±0.00181 mGy/MBq
Estimated dose, Urinary bladder wall (Male n=4, mean±SD): 0.0180±0.00704 mGy/MBq
